Published values pooled from the literature.
Protocols differ between the studies behind these lines. pIC50: −log10 of the molar value.
Target: Cytochrome P450 2C19 (CYP2C19, Homo sapiens, UniProt P33261)
Read-out: enzyme activity
Mode: inhibitor

Compound	test	test system	conditions	quantity	result
N=C(N)NCc1ccc(NC(=O)C23CCC(C(=O)Nc4ccc(C5=CCN(C(=N)N)CC5)cc4)(CC2)CC3)cc1	–	liver microsomes	10 µM	inhibition	28.6%
C[C@@H](c1ccc2nccn2c1)n1nnc2ncc(-c3cnn(C)c3)nc21	–	human, liver microsomes	pH 7.4	pIC50	4.00
CCN(Cc1cnc2nc(N)nc(N)c2n1)c1ccc(C(=O)N2CCC(C(=O)OC)CC2)cc1	luciferase	–	10 µM	inhibition	-11.1%
O=C(Nc1c2c(cc3c1CCC3)CCC2)NS(=O)(=O)/C=C/c1nccs1	–	human, liver microsomes	2 µM, pH 7.4	inhibition	8.8%
CCc1cc(/C(C)=N/OCc2ccc(C3CCCCC3)c(C(F)(F)F)c2)ccc1CN1CC(C(=O)O)C1	–	human, liver microsomes	100 µM, 20 min	inhibition	9.4%
Nc1nc(N)c2nc(CNc3ccc(C(=O)N4CCC(C(=O)O)CC4)cc3)cnc2n1	luciferase	–	10 µM	inhibition	-18.1%
N=C(N)N1CC=C(c2coc(C(=O)Nc3ccc(C4=CCN(C(=N)N)CC4)c(F)c3)c2)CC1	–	liver microsomes	10 µM	inhibition	2.2%
C=CC(=O)Nc1cc(Nc2nccc(Nc3cc(Cl)c(F)cc3C(C)(C)O)n2)c(OC)cc1N1CC[C@@H](N(C)C)C1	–	human, liver microsomes	10 µM	inhibition	< 20%
COc1ccc(Oc2ccc(CN(Cc3ccccc3)Cc3cnc4nc(N)nc(N)c4n3)cc2)cc1	luciferase	–	10 µM	inhibition	102%
